The text below walks through data of ChEMBL document CHEMBL1177650, “Synthesis, structural elucidation and in vitro antiparasitic activity against Trypanosoma cruzi and Leishmania chagasi parasites of novel tetrahydro-1-benzazepine derivatives” (Bioorg Med Chem, 2010).

For data set [1], the system named is Trypanosoma cruzi. Description: Antitrypanosomal activity against Trypanosoma cruzi 320I01 epimastigotes after 72 hrs by haemocytometry. The data set is classed as functional, organism-based. The conditions noted are these: 320I01, 72 h. In a few lines: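 Late-phase T. cruzi epimastigotes cultured in LIT medium with hiFCS at 28 °C; threefold serial dilutions (0.3–100 μM) for 72 h at 28 °C, untreated controls. Parasites counted in a haemocytometer; IC50/IC90 by sigmoidal regression; each concentration in triplicate, two experiments.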

Data set [2] in a line: Cytotoxicity against human THP1 cells after 72 hrs by MTT assay. It counts as cell-based. The conditions noted are these: THP-1 cells. Put shortly:
(§1)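 Vero or transformed THP-1 cells incubated with compound (0.3–300 μM) 72 h at 37 °C, 5% CO2; untreated controls. MTT read-out, formazan OD at 580 nm; % cytotoxicity = 100 × (OD control − OD treated)/OD control. CC50/CC90 by sigmoidal regression; triplicates, repeated twice. DMSO stocks 100× concentrated, diluted in medium.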

Data set [3] in a line: Selectivity index, CC50 for african green monkey Vero cells to IC50 for Trypanosoma cruzi 320I01 amastigotes. It counts as functional. Put shortly: (§2)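 Selectivity index computed as CC50 in Vero cells divided by IC50 against the T. cruzi stage named in the line.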
In data set [4] the test system is Leishmania chagasi. Description: Antileishmanial activity against Leishmania chagasi MHOM/BR/74/PP75 promastigotes after 72 hrs by haemocytometry. The data set is classed as functional, organism-based. Conditions: MHOM/BR/74/PP75, 72 h. In a few lines: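 Late-phase L. chagasi promastigotes, grown at 28 °C in RPMI 1640 with hemin, HEPES and 10% hiSBF, exposed to threefold serial dilutions (0.3–100 μM) for 72 h at 28 °C; untreated controls. Growth inhibition from haemocytometer counts; IC50/IC90 by sigmoidal regression; triplicates, repeated twice.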

Data set [5] in a line: Selectivity index, CC50 for african green monkey Vero cells to IC50 for Trypanosoma cruzi 320I01 epimastigote. It counts as functional. In a few lines:
as §2

Data set [6] concerns Leishmania chagasi. Description: Antileishmanial activity against Leishmania chagasi MHOM/BR/74/PP75 amastigotes infected in human THP1 cells after 5 days by Giemsa staining. It counts as functional, organism-based. Conditions: MHOM/BR/74/PP75, THP-1, 120 h. Put shortly: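 THP-1 cells (RPMI, 5% hiSBF, 37 °C, 5% CO2) transformed, then infected 24 h with late-phase L. chagasi promastigotes at parasite:cell 10:1. Treated with compound dilutions (top 100 μM) 5 days at 37 °C, 5% CO2, medium changed once after 3 days. Infected cells counted per 300 cells on methanol-fixed Giemsa slides; IC50/IC90 by sigmoidal regression; triplicates, repeated twice.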

A short description of data set [7]: Selectivity index, CC50 for human THP1 cells to IC50 for Leishmania chagasi MHOM/BR/74/PP75 amastigotes. It counts as functional, THP-1. Put shortly: (§3)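 Selectivity index computed as CC50 in THP-1 cells divided by IC50 against the L. chagasi stage named in the line.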
Data set [8] relates to Trypanosoma cruzi. The data set can be described thus: Antitrypanosomal activity against Trypanosoma cruzi 320I01 amastigotes infected in african green monkey Vero cells after 5 days by Giemsa staining. The conditions noted are these: 320I01, Vero, 120 h. It counts as functional, organism-based. Put shortly:
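Vero cells (RPMI, 5% hiSBF, 37 °C, 5% CO2) infected 24 h with tissue-derived T. cruzi trypomastigotes at parasite:cell 10:1. Compound dilutions (top 100 μM) applied 5 days at 37 °C, 5% CO2, medium changed once at day 3. Infected cells scored per 300 cells on methanol-fixed Giemsa preparations; IC50/IC90 by sigmoidal regression; triplicates, two experiments.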

The nature of data set [9]: Cytotoxicity against african green monkey Vero cells after 72 hrs by MTT assay. The conditions noted are these: chlorocebus sabaeus. It counts as cell-based. In a few lines:
as §1

Data set [10] in a line: Selectivity index, CC50 for human THP1 cells to IC50 for Leishmania chagasi MHOM/BR/74/PP75 promastigotes. It counts as functional, THP-1. In a few lines:
as §3

Some results are limits rather than exact numbers.

For the compound `O[C@@H]1Cc2ccccc2N[C@H](c2cccc(Cl)c2)C1` (relative stereo), the IC50 with Trypanosoma cruzi [1] is 19.6 µM; in the data set on Leishmania chagasi [4] it was 41.2 µM; with Leishmania chagasi [6], > 100 µM; in the data set with Trypanosoma cruzi [8], > 100 µM. The IC90 in the data set with Trypanosoma cruzi [1] was > 100 µM; with Leishmania chagasi [4], 47 µM; with Leishmania chagasi [6], > 100 µM; in the data set on Trypanosoma cruzi [8] it was > 100 µM. In addition, the CC50 at 72 h stood at 167 µM in data set [2] and 295 µM in [9]. In addition, the CC90 at 72 h in data set [2] and in [9] was > 300 µM each time. Also, the “Selectivity Index” value in [3] was >3; in data set [5], 15.05; in data set [7], >1; in data set [10], 4.04.
On to `O[C@@H]1Cc2cc(Cl)ccc2N[C@H](c2ccccc2)C1` (relative stereo), for which the IC50 was 49.6 µM with Trypanosoma cruzi [1], 22.1 µM in the data set on Leishmania chagasi [4], > 100 µM in the data set with Leishmania chagasi [6] and > 100 µM in the data set with Trypanosoma cruzi [8]. The IC90 was > 100 µM in the data set on Trypanosoma cruzi [1], 90.6 µM in the data set on Leishmania chagasi [4], > 100 µM with Leishmania chagasi [6] and > 100 µM in the data set with Trypanosoma cruzi [8]. The CC50 at 72 h was 188 µM in data set [2] and 191 µM in data set [9]. Moreover, the CC90 at 72 h in [2] and in data set [9] was > 300 µM each time. The “Selectivity Index” value in data set [3] is listed as >2; in [5], 3.85; in [7], >1; in [10], 8.5.
On to `O[C@@H]1Cc2cc(F)ccc2N[C@H](c2ccccc2)C1` (relative stereo), for which the IC50 with Trypanosoma cruzi [1] is 12.4 µM; in the data set on Leishmania chagasi [4] it was > 100 µM; with Leishmania chagasi [6] it was > 100 µM; in the data set on Trypanosoma cruzi [8], > 100 µM. The IC90 with Trypanosoma cruzi [1], in the data set with Leishmania chagasi [4], in the data set on Leishmania chagasi [6] and with Trypanosoma cruzi [8] was > 100 µM throughout. In addition, the CC50 at 72 h in [2] and in data set [9] was > 300 µM in each case. For the same compound, the CC90 at 72 h in data set [2] and in data set [9] was > 300 µM in each case. The “Selectivity Index” value in data set [3] was >3; in data set [5], >24; in data set [7], >3; in [10], >3.
`Cc1cccc([C@@H]2C[C@H](O)Cc3ccccc3N2)c1` (relative stereo): the half-maximal inhibitory concentration (IC50) with Trypanosoma cruzi [1] was 15.6 µM; in the data set on Leishmania chagasi [4], > 100 µM; in the data set on Leishmania chagasi [6], > 100 µM; with Trypanosoma cruzi [8] it was 98 µM. Further, the 90% effect concentration (IC90) in the data set on Trypanosoma cruzi [1] is 54.9 µM; with Leishmania chagasi [4], > 100 µM; with Leishmania chagasi [6], > 100 µM; in the data set on Trypanosoma cruzi [8] it was > 100 µM. Moreover, the cytotoxic concentration (CC50) at 72 h is 176 µM in [2] and > 300 µM in data set [9]. For the same compound, the CC90 at 72 h in data set [2] and in [9] was > 300 µM each time. The “Selectivity Index” value in data set [3] was >3; in data set [5], >19; in data set [7] it was >1; in data set [10] it was >1.
In the case of `Cc1ccc([C@@H]2C[C@H](O)Cc3cc(C)ccc3N2)cc1` (relative stereo), the IC50 in the data set on Trypanosoma cruzi [1] is 6.1 µM; in the data set with Leishmania chagasi [4] it was > 100 µM; with Leishmania chagasi [6], > 100 µM; with Trypanosoma cruzi [8], 50.5 µM. Besides, the IC90 in the data set on Trypanosoma cruzi [1] was 35.3 µM; with Leishmania chagasi [4] it was > 100 µM; with Leishmania chagasi [6], > 100 µM; in the data set with Trypanosoma cruzi [8], > 100 µM. Besides, the CC50 at 72 h in [2] was 172 µM; in data set [9] it was > 300 µM. The CC90 at 72 h in [2] and in [9] was > 300 µM in each case. In addition, the “Selectivity Index” value in [3] is reported as >6; in data set [5] it was >49; in data set [7] it was >1; in data set [10], >1.
`O[C@@H]1Cc2cc(Cl)ccc2N[C@H](c2ccc(Cl)cc2)C1` (relative stereo): the IC50 in the data set with Trypanosoma cruzi [1] is 16.4 µM; in the data set on Leishmania chagasi [4], 14.1 µM; in the data set on Leishmania chagasi [6], > 100 µM; with Trypanosoma cruzi [8] it was > 100 µM. In addition, the IC90 with Trypanosoma cruzi [1] was 29.7 µM; in the data set with Leishmania chagasi [4], 41 µM; in the data set with Leishmania chagasi [6], > 100 µM; in the data set with Trypanosoma cruzi [8], > 100 µM. For the same compound, the CC50 at 72 h in [2] was determined as 49.2 µM; in data set [9], 76.6 µM. Moreover, the CC90 at 72 h in data set [2] and in [9] was > 300 µM in each case. Also, the “Selectivity Index” value is given as >0.8 in [3], 4.65 in data set [5], >0.49 in [7] and 3.49 in data set [10].
`O[C@@H]1Cc2ccccc2N[C@H](c2ccc(Cl)cc2)C1` (relative stereo): the IC50 is 65.4 µM with Trypanosoma cruzi [1], 67.9 µM with Leishmania chagasi [4], > 100 µM in the data set with Leishmania chagasi [6] and 41.8 µM in the data set on Trypanosoma cruzi [8]. Also, the IC90 in the data set with Trypanosoma cruzi [1], in the data set on Leishmania chagasi [4], with Leishmania chagasi [6] and with Trypanosoma cruzi [8] was > 100 µM each time. Moreover, the CC50 at 72 h in data set [2] is 114 µM; in data set [9] it was > 300 µM. The CC90 at 72 h in data set [2] and in [9] was > 300 µM throughout. Further, the “Selectivity Index” value is >7 in data set [3], >4 in data set [5], >1 in data set [7] and 1.68 in [10].
In the case of `O[C@@H]1Cc2ccccc2N[C@H](c2ccc(F)cc2)C1` (relative stereo), the IC50 was 26.4 µM with Trypanosoma cruzi [1], > 100 µM with Leishmania chagasi [4], > 100 µM in the data set with Leishmania chagasi [6] and > 100 µM in the data set on Trypanosoma cruzi [8]. Besides, the IC90 in the data set on Trypanosoma cruzi [1] is 57.6 µM; in the data set on Leishmania chagasi [4], > 100 µM; with Leishmania chagasi [6] it was > 100 µM; in the data set on Trypanosoma cruzi [8], > 100 µM. Besides, the CC50 at 72 h in data set [2] and in data set [9] was > 300 µM throughout. In addition, the CC90 at 72 h in data set [2] and in [9] was > 300 µM each time. Also, the “Selectivity Index” value in data set [3] is listed as >3; in data set [5], >11; in data set [7], >3; in [10] it was >3.
`COc1cccc([C@@H]2C[C@H](O)Cc3ccccc3N2)c1` (relative stereo): the IC50 with Trypanosoma cruzi [1] is 30.1 µM; with Leishmania chagasi [4], 97.1 µM; with Leishmania chagasi [6], > 100 µM; in the data set on Trypanosoma cruzi [8], > 100 µM. The IC90 was 70.2 µM in the data set with Trypanosoma cruzi [1], > 100 µM in the data set on Leishmania chagasi [4], > 100 µM with Leishmania chagasi [6] and > 100 µM in the data set with Trypanosoma cruzi [8]. Further, the CC50 at 72 h in [2] and in data set [9] was > 300 µM throughout. Further, the CC90 at 72 h in [2] and in [9] was > 300 µM each time. The “Selectivity Index” value is reported as >3 in [3], >10 in [5], >3 in data set [7] and >3 in data set [10].
On to `O[C@@H]1Cc2cc(Cl)ccc2N[C@H](c2ccc(Br)cc2)C1` (relative stereo), for which the IC50 in the data set on Trypanosoma cruzi [1] was 27.2 µM; in the data set on Leishmania chagasi [4], 9.54 µM; with Leishmania chagasi [6], > 94.9 µM; in the data set with Trypanosoma cruzi [8] it was > 94.9 µM. Moreover, the IC90 is 54.4 µM in the data set on Trypanosoma cruzi [1], 11.7 µM in the data set on Leishmania chagasi [4], > 94.9 µM in the data set on Leishmania chagasi [6] and > 94.9 µM in the data set with Trypanosoma cruzi [8]. Also, the CC50 at 72 h came to 153 µM in data set [2] and 57.7 µM in data set [9]. Also, the figures for the CC90 at 72 h in [2] and in data set [9] were 280 µM and 164 µM, respectively. Further, the “Selectivity Index” value in data set [3] is given as >0.6; in data set [5] it was 2.12; in data set [7], >1.61; in data set [10] it was 16.05.
Consider `O[C@@H]1Cc2cc(F)ccc2N[C@H](c2ccc(Cl)cc2)C1` (relative stereo), for which the IC50 in the data set with Trypanosoma cruzi [1] was 45.9 µM; in the data set with Leishmania chagasi [4] it was 17.1 µM; in the data set on Leishmania chagasi [6], > 100 µM; in the data set on Trypanosoma cruzi [8] it was > 100 µM. The IC90 in the data set with Trypanosoma cruzi [1] was > 100 µM; in the data set with Leishmania chagasi [4], 77.7 µM; with Leishmania chagasi [6], > 100 µM; in the data set with Trypanosoma cruzi [8], > 100 µM. Also, the figures for the CC50 at 72 h in data set [2] and in data set [9] were 100 µM and 194 µM, respectively. In addition, the CC90 at 72 h in data set [2] and in data set [9] was > 300 µM each time. The “Selectivity Index” value in [3] is >1.9; in [5] it was 4.21; in [7], >1; in data set [10] it was 5.86.
